# Bioassay records from PubChem.
# bIAP activator: intestinal alkaline phosphatase (bovine) activation; hit rate 0.17% among 200,000; activation factor at 20 µM; AID 1016; purified bovine IAP, CDP-star luminescence, 30 min; active compounds read high; fold of DMSO-control signal, blank-subtracted;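 active = activation factor of 2 or more at 20 µM, a signal rise over negative controls twice the positive control's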
# bIAP inh: blocks bovine intestinal alkaline phosphatase activity; 190,000 tested, under 10 active; AID 1019; inhibition, % at 20 µM; purified bovine IAP, CDP-star luminescence, 30 min;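 active = over 50% inhibition of intestinal alkaline phosphatase at 20 µM in the single-dose screen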
#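 Assay system: bovine IAP enzyme; medium: DEA buffer 100 mM, pH 9.8, with MgCl2 1.0 mM, ZnCl2 0.02 mM; doses: 20 µM single dose; incubation: enzyme reaction for 30 min at room temperature; detection: CDP-star luminescence signal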
# hIAP inh: blocks human intestinal alkaline phosphatase. inhibition, % at 10 µM. hit rate 0.12% among 330,000. P09923. purified IAP, CDP-Star luminescence, 30 min;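 active = inhibition reaching a set limit with compound at 10 µM in the primary screen, cut at about 35% in these data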;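 note: plate controls were DMSO wells with enzyme for no effect and no-enzyme buffer wells for full effect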
# Target sequence (P09923 whole entry, looked up): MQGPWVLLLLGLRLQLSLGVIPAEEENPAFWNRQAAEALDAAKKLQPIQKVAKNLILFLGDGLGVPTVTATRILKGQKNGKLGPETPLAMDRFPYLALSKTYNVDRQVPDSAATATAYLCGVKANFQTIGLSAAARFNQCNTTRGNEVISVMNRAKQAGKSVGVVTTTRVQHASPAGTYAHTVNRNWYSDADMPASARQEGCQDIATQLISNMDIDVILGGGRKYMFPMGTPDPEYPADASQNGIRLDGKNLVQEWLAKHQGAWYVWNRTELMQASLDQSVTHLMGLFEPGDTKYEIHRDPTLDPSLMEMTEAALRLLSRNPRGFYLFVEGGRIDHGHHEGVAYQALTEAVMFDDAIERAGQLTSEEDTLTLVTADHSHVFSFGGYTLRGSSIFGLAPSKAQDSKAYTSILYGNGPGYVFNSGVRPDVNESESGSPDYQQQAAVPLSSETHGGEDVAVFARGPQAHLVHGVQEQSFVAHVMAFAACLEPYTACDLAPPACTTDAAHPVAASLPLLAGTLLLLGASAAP
# mIAP activ: mouse IAP activation | hit rate 0.24% among 330,000 | muIAP, CDP-Star luminescence, 30 min; active compounds read high; 1 = vehicle-only enzyme signal, 0 = enzyme-free wells | activation factor at 10 µM;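 active = activation factor of at least 2 at 20 µM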
#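 Assay system: mouse IAP enzyme / Compound: DMSO-dissolved test compounds / Timing: 30 min, room temperature / Measured by: luminescence from enzymatic CDP-Star hydrolysis / Control set: DMSO-only wells, enzyme-free buffer wells as negative control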
# hIAP act: increases human intestinal alkaline phosphatase activity | hit rate 0.16% among 330,000 | purified human IAP, CDP-Star luminescence, 30 min; active compounds read high; 1 = vehicle-only enzyme, 0 = enzyme-free background | AID 2524 | activation factor at 10 µM | P09923;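 active = activation factor of the enzyme at least 2-fold when tested at 20 µM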
# mIAP block: mouse IAP inhibition. inhibition, % at 10 µM. AID 2806. purified mouse IAP, CDP-Star luminescence, 30 min. hit rate 0.2% among 330,000;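 active = inhibition of at least 40% at 10 µM in the primary screen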;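 note: plate controls were DMSO with enzyme for no effect and no enzyme wells for full effect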
# hIAP act conf: human IAP activation confirmation; shares compounds with hIAP act; purified IAP, CDP-Star luminescence, 30 min; active compounds read low; activation (%Activity, negative = activation), % at 8.3 µM; hit rate 10% among 880; AID 434926;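 active = at least twofold enzyme activation in any of six single-dose repeats, which the averaged readout prints as negative percent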
# mIAP inh confirm: mouse IAP inhibition confirmation; shares compounds with mIAP block; purified mouse IAP, CDP-Star luminescence, 30 min; inhibition, % at 10 µM; hit rate 4.7% among 11,000;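 active = inhibition of at least 40% at 10 µM in either of the two replicates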;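 note: plate controls were DMSO wells with enzyme for no effect and buffer wells lacking enzyme for full effect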
# * hit, by the source's call; i = inactive; . = no result given. An excerpt weighted towards active compounds, which were near 0.77% of everything screened.
SMILES,bIAP activator,bIAP inh,hIAP inh,mIAP activ,hIAP act,mIAP block,mIAP inh confirm,others
CC(N)C(=O)OC(C)(C)Cc1ccc(Cl)cc1 (configuration not stated),.,.,-7,1.1,1.1,-8,.,
O=C1NC(=O)N(Cc2ccco2)C(=O)/C1=C\c1cccn1CCOc1ccc(Cl)cc1,0.9,15,-12,0.51,1.1,49*,50*,
C[C@]12CCC3C(CC[C@H]4C[C@H](O)CC[C@]34C)C1C[C@@H](CCCCl)[C@@H]2O (some centres not stated),.,.,-10,1,1.1,-2,.,
O=C1NC(=S)N(c2ccc(F)cc2)C(=O)/C1=C/c1ccco1,.,.,10,0.53,0.91,47*,60*,
CN(C)c1ccc(/C=C2/C(=O)NC(=O)N(Cc3ccco3)C2=O)cc1,0.8,21,-8,0.52,1.1,48*,48*,
C=C1C2[C@H](OC(C)=O)[C@@H]3CC(=O)[C@]4(C)OC[C@@]3(C)[C@@]4(O)[C@@H](OC(C)=O)[C@H](OC(C)=O)[C@@]2(COC(=O)c2ccccc2)[C@@H](OC(C)=O)C[C@@H]1O (some centres not stated),.,.,6,0.88,0.94,12,.,
O=C1NC(=O)N(Cc2ccccc2)C(=O)/C1=C/C=C/c1ccco1,.,.,1,0.43,0.99,57*,66*,
Oc1ccc(C[C@H]2NCCc3cc(O)c(O)cc32)cc1O,.,.,17,0.37,0.83,63*,76*,
COC(=O)C1=C(c2c(C)noc2C)C[C@@H]2CC[C@H]1N2C(=O)NCc1ccco1,.,.,2,0.88,0.98,12,.,
O=C1NC(=O)N(c2ccccc2)C(=O)/C1=C\c1ccc([N+](=O)[O-])s1,.,.,2,0.59,0.98,41*,53*,
O=C(CN1CCN(C(=O)COc2cccc(F)c2)CC1)Nc1ccc(Cl)c(C(F)(F)F)c1,.,.,-1,1.1,1,-10,.,
Cc1ccc(N2C(=O)NC(=O)/C(=C\C=C\c3ccco3)C2=O)cc1,.,.,-2,0.64,1,36,.,
C[C@]12CCC3C(CC[C@H]4C[C@@H](O)CC[C@]34C)C1CC[C@@H]2OC(=O)[C@H](N)CCCCN (some centres not stated),.,.,-4,0.99,1,1,.,
O=C1NC(=O)N(Cc2ccco2)C(=O)/C1=C/C=C/c1ccco1,.,.,4,0.28,0.96,72*,75*,
Cc1cccc(-n2c(C)nc3ccc(Cl)cc3c2=O)c1,.,.,0,1,1,-4,.,
O=C(NC1CCCCC1)Oc1cc2oc(=O)sc2cc1Cl,.,.,-8,0.39,1.1,61*,76*,
CCN(CC)c1ccc(/C=C2/C(=O)NC(=O)N(Cc3ccco3)C2=O)cc1,0.8,20,-9,0.39,1.1,61*,46*,
CN1C(=O)/C(=C/C=C/c2ccco2)C(=O)NC1=S,.,.,6,0.34,0.94,66*,62*,
COc1ccc(OC)c(N2C(=O)NC(=O)/C(=C\c3ccc([N+](=O)[O-])s3)C2=O)c1,1,-2,16,0.72,0.84,28,.,
CC(Cc1ccccc1)N1C(=O)c2ccccc2C1=O (configuration not stated),.,.,24,1,0.76,-1,.,
O=c1[nH]c(=S)n(Cc2ccco2)c(O)c1C=NCc1cccs1,1.1,-12,-6,0.39,1.1,61*,.,
c1ccc2[nH]c(CCNC3CCCCC3)nc2c1,2.2*,-120,2,0.96,0.98,4,.,
O=C(Nc1cccc(Cl)c1)OC1CN2CCC1CC2 (configuration not stated),.,.,7,4.4*,0.93,-342,.,
Cc1cccc(C(O)(C(=O)NNC(=O)CN2CCN(C)CC2)c2cccc(C)c2)c1,2.3*,-129,-75,1,1.7,0,.,
O=C1NC(=O)N(c2ccccc2)C(=O)/C1=C/C=C/c1ccco1,.,.,0,0.72,1,28,.,
SMILES,bIAP activator,bIAP inh,hIAP inh,mIAP activ,hIAP act,mIAP block,mIAP inh confirm,others
COc1ccc(N2C(=O)NC(=O)/C(=C\c3ccc([N+](=O)[O-])s3)C2=O)cc1,1,2,5,0.77,0.95,23,.,
COC1=CC2[C@@H]3Cc4ccc(OC)c(O)c4[C@]2(CCN3C)CC1=O (some centres not stated),.,.,-30,1,1.3,-2,.,
CNS(=O)(=O)c1ccc(-c2ccc(C=C3C(=O)NC(=O)NC3=O)o2)cc1,.,.,9,0.81,0.91,19,.,
C#C[C@]1(O)[C@H](O)CC2C3CC[C@H]4C[C@@H](O)CC[C@]4(C)C3CC[C@@]21C (some centres not stated),.,.,2,0.98,0.98,2,.,
O=[N+]([O-])c1ccc2nc(N3CCNCC3)ccc2c1,.,.,9,0.84,0.91,16,.,
CCN(CC)c1ccc(/C=C2\C(=O)NC(=O)N(Cc3ccco3)C2=O)cc1,0.9,14,5,0.51,0.95,49*,53*,
COc1cccc(N2C(=O)NC(=O)/C(=C/c3ccc([N+](=O)[O-])s3)C2=O)c1,.,.,7,0.52,0.93,48*,51*,
CCCOc1ccc(C(=O)NC(=S)N2C[C@H]3C[C@H](C2)c2cccc(=O)n2C3)cc1,.,.,6,0.81,0.94,19,.,
CN1C(=O)NC(=O)/C(=C/c2ccc([N+](=O)[O-])o2)C1=O,.,.,12,0.58,0.88,42*,42*,
CCCCCCC(Cl)(Cn1ccnc1)c1ccccc1 (configuration not stated),.,.,-2,1,1,0,.,
COc1ccc(OC)c(N2C(=O)/C(=C/c3ccco3)C(=O)NC2=S)c1,.,.,4,0.58,0.96,42*,58*,
COc1ccc(C(=O)C2CN(C)CC2c2ccc(Cl)cc2)cc1 (configuration not stated),1,4,-2,1.1,1,-6,.,
O=C1NC(=O)N(c2cccc(Cl)c2)C(=O)/C1=C\c1ccc(Sc2nc3ccccc3[nH]2)o1,1,0,-7,0.54,1.1,46*,50*,
C[C@]12CCC3C(CC[C@H]4C[C@H](O)CC[C@]34C)C1CCC2=O (some centres not stated),.,.,16,1,0.84,-1,.,
COC(=O)Cn1cc(/C=C2\C(=O)NC(=O)N(c3ccccc3)C2=O)c2ccccc21,.,.,37*,0.98,0.63,2,.,hIAP act conf=34
N#CC(C#N)=Cc1ccc(O)c(O)c1,.,.,33,0.54,0.67,46*,66*,
NS(=O)(=O)c1ccc(-c2ccc(C=C3C(=O)NC(=S)NC3=O)o2)cc1,.,.,7,0.22,0.93,78*,72*,
C=CCN1C(=O)NC(=O)/C(=C\c2ccc(-c3ccccc3[N+](=O)[O-])o2)C1=O,1,0,-7,0.89,1.1,11,.,
C[C@]12CCC(=O)C[C@H]1CC[C@@H]1[C@@H]2CC[C@]2(C)C(=O)CC[C@@H]12,.,.,1,1,0.99,-2,.,
